ChEMBL document CHEMBL1126828, “Structure-activity relationships of trans-3,4-dimethyl-4-(3-hydroxyphenyl)piperidine antagonists for mu- and kappa-opioid receptors” (J Med Chem, 1993)
The source made the active and inactive calls. The rule behind the calls is not given here.

Columns and labels:
[1] = molecular target: Kappa-type opioid receptor (Rattus norvegicus) (UniProt P34975); assay: Tested for the antagonism of kappa opioid receptor diuresis at a dose of 0.08 mg/kg subcutaneously; assay type: functional, organism-based; set-up: dose 0.08 mg/kg
Kappa-type opioid receptor (Rattus norvegicus), sequence (P34975 whole entry): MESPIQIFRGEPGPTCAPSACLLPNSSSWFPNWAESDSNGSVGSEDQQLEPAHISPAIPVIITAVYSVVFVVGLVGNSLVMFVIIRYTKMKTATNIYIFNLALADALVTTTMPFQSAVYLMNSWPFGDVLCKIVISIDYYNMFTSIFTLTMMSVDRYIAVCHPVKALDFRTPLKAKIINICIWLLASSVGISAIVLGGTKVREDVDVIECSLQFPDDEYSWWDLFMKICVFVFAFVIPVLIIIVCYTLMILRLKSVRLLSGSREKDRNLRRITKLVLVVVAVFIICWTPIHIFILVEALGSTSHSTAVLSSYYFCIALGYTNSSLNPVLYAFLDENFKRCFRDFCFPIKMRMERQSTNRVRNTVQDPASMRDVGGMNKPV
Outline: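 Male Long-Evans hooded rats (350-500 g), bremazocine HCl 0.08 mg/kg sc to induce diuresis, test antagonist sc at once on opposite side; metabolism cages, urine volume at 2 and 5 h. Three rats per dose, doses varied 2-fold; AD50 = dose halving 5-h urination.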

[2] = molecular target: Kappa-type opioid receptor (Mus musculus) (UniProt P33534); assay: Antagonism of opioid analgesia using a mouse writhing model to block U-50,488 ([…]) induced kappa-opioid receptor subcutaneously; assay type: functional, organism-based
Kappa-type opioid receptor (Mus musculus), sequence (P33534 whole entry): as the sequence (P34975 whole entry) above, with E11D, A17S, P51S, V308A counted along it

Mu-type opioid receptor [3] = molecular target: T1, Mu-type opioid receptor (Rattus norvegicus, UniProt P33535); assay: Binding affinity towards mu opioid receptor by displacement of [3H]NAL from rat brain homogenates; assay type: tissue-based
T1 sequence (P33535 whole entry): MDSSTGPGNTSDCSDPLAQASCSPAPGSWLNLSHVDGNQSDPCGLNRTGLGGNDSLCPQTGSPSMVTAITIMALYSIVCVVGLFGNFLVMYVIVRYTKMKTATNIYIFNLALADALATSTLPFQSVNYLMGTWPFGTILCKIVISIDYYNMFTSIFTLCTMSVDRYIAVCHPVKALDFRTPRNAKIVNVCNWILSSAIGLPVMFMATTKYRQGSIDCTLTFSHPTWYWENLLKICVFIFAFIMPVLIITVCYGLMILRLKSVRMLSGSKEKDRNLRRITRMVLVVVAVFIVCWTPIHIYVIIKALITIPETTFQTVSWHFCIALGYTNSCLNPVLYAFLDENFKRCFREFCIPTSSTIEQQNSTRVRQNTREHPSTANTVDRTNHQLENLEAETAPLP

[4] = molecular target: Mu-type opioid receptor (Mus musculus) (UniProt P42866); assay: Antagonism of opioid analgesia using a mouse writhing model to block morphine ([…]) induced mu-opioid receptor (subcutaneously dosed); assay type: functional, organism-based
Mu-type opioid receptor (Mus musculus), sequence (P42866 whole entry): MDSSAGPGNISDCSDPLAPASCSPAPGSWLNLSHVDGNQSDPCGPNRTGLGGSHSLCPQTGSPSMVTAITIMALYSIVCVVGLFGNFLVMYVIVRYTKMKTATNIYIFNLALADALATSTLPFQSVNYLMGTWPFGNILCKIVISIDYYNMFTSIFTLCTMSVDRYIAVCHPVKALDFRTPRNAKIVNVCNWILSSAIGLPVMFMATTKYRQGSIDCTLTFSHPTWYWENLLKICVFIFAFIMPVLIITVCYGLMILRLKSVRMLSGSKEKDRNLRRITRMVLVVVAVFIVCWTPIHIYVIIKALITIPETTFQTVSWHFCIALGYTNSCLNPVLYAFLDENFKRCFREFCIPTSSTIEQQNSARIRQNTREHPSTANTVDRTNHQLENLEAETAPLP

[5] = molecular target: T2, Kappa-type opioid receptor (Cavia porcellus, UniProt P41144); assay: Binding affinity towards kappa-opioid receptor by displacement of [3H]-EKC at from guinea pig cortical tissue
T2 sequence (P41144 whole entry): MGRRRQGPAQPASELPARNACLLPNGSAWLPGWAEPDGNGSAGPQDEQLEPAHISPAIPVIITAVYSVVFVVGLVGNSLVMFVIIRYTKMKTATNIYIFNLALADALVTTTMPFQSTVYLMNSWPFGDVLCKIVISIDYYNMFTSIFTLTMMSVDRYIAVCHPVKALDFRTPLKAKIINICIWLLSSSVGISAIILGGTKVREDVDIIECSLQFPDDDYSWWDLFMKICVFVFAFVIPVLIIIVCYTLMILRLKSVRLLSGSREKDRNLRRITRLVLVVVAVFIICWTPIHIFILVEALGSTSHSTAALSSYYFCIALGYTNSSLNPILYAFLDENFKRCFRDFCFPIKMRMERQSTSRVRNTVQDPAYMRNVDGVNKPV

Mu-type opioid receptor [6] = molecular target: T1, Mu-type opioid receptor; assay: Binding affinity towards mu-opioid receptor by displacement of [3H]NAL at 10 nM from rat brain homogenates; assay type: tissue-based
Mu-type opioid receptor [7] = molecular target: T1, Mu-type opioid receptor; assay: Binding affinity towards mu-opioid receptor by displacement of [3H]NAL at 100 nM from rat brain homogenates; assay type: tissue-based
[8] = molecular target: T2, Kappa-type opioid receptor; assay: Binding affinity towards kappa-opioid receptor by displacement of [3H]EKC from guinea pig cortical tissue
Outline: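 Guinea pig cortical washed crude synaptosomal membranes (stored -125 °C) in modified Krebs-HEPES pH 7.4; 1.0 nM [3H]ethylketocyclazocine, 100 nM fentanyl and 100 nM D-Ala2-D-Leu5-enkephalin to block mu/delta sites; 37 °C, 45 min. Nonspecific: 1000 nM unlabeled EKC. GF-C filtration, ice-cold washes, scintillation counting. Ki from at least six concentrations in triplicate, by regression.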

[9] = molecular target: Mu-type opioid receptor (Mus musculus) (UniProt P42866); settings: 0.08 mg/kg

SMILES	AD50 [1] [mg/kg]	AD50 [2] [mg/kg]	Ki (Mu-type opioid receptor [3]) [nM]	AD50 [4] [mg/kg]	Ki [5] [nM]	Ki (Mu-type opioid receptor [6]) [nM]	Ki (Mu-type opioid receptor [7]) [nM]	Ki [8] [nM]	AD50 [9]
CCCCCCN1CC[C@@](C)(c2cccc(O)c2)[C@@H](C)C1	0.7	0.11	0.29	0.052					
C[C@H]1CN(CCCc2cccs2)CC[C@@]1(C)c1cccc(O)c1 (stereo in doubt; 41) [listing 1 of 2 here]			0.56		6.1				
CCCCCN1CC[C@@](C)(c2cccc(O)c2)[C@@H](C)C1	0.69		4.3	0.37					
CCCCCCCN1CC[C@@](C)(c2cccc(O)c2)[C@@H](C)C1			0.62						
C[C@H]1CN(CCOc2ccccc2)CC[C@@]1(C)c1cccc(O)c1	3	> 40	1.3	0.14	57				
C[C@H]1CN(C)CC[C@@]1(C)c1cccc(O)c1	> 10		80	0.74	833				
C[C@H]1CN(CCCc2cccs2)CC[C@@]1(C)c1cccc(O)c1 (stereo in doubt; 41) [listing 2 of 2 here]		0.3							
C[C@H]1CN(CCC(O)c2ccccc2)CC[C@@]1(C)c1cccc(O)c1 (stereo partly drawn)			0.96		12.5				
CC(CCCN1CC[C@@](C)(c2cccc(O)c2)[C@@H](C)C1)c1ccccc1 (stereo partly drawn)	8.4	0.91		0.25		63	100		
C[C@H]1CN(CCCc2cccc(Cl)c2)CC[C@@]1(C)c1cccc(O)c1	11	> 1.25		0.76		89	100		
CCN1CC[C@@](C)(c2cccc(O)c2)[C@@H](C)C1		> 1.25	52	> 1.25	18				
C[C@H]1CN(CCC(=O)c2ccccc2)CC[C@@]1(C)c1cccc(O)c1 (stereo in doubt; 6) [listing 1 of 2 here]	3.2	4.5		0.14					
Cc1ccccc1CCCN1CC[C@@](C)(c2cccc(O)c2)[C@@H](C)C1	1.4	0.09	0.62	0.05	8.9				
C[C@H]1CN(CCCCc2ccccc2)CC[C@@]1(C)c1cccc(O)c1	4.1	> 1.25	2	0.28					
C[C@H]1CN(CCc2ccncc2)CC[C@@]1(C)c1cccc(O)c1	14	> 1.25		> 1.25		54	99		
C[C@H]1CN(CCC(O)c2cccs2)CC[C@@]1(C)c1cccc(O)c1 (stereo partly drawn)	1.4	0.14	0.5	0.07	11.7				
C[C@@H]1CN(CCCc2cccs2)CC[C@]1(C)c1cccc(O)c1			1.8		13				
C[C@H]1CN(CCCc2ccco2)CC[C@@]1(C)c1cccc(O)c1		0.26	1.4	0.08	14				
C[C@H]1CN(CCc2cccc(Cl)c2)CC[C@@]1(C)c1cccc(O)c1	3.6	0.38	0.3	0.44					
C[C@H]1CN(CC2CCCO2)CC[C@@]1(C)c1cccc(O)c1 (stereo partly drawn)	3.2	0.75		0.6		26	60		
C[C@H]1CN(Cc2ccccc2)CC[C@@]1(C)c1cccc(O)c1	2.5	0.45		0.29		65	89		
Cc1cccc(CCN2CC[C@@](C)(c3cccc(O)c3)[C@@H](C)C2)c1	5.7	0.95		0.27		83	100		
C[C@H]1CN(CCc2cccc3ccccc23)CC[C@@]1(C)c1cccc(O)c1	> 5	0.51		0.08		1.1			
C[C@H]1CN(CCCc2ccccc2)CC[C@@]1(C)c1cccc(O)c1	1.1		0.69	2.4	15				

SMILES	AD50 [1] [mg/kg]	AD50 [2] [mg/kg]	Ki (Mu-type opioid receptor [3]) [nM]	AD50 [4] [mg/kg]	Ki [5] [nM]	Ki (Mu-type opioid receptor [6]) [nM]	Ki (Mu-type opioid receptor [7]) [nM]	Ki [8] [nM]	AD50 [9]
C[C@H]1CN(CCc2ccccc2)CC[C@@]1(C)c1cccc(O)c1	1.8	1.4		0.16					
C=CCN1CC[C@@](C)(c2cccc(O)c2)[C@@H](C)C1		> 10	16	1.3	313				
C[C@H]1CN(Cc2ccco2)CC[C@@]1(C)c1cccc(O)c1		1.35	5.8	0.71	71				
C[C@H]1CN(CCC(=O)c2ccccc2)CC[C@@]1(C)c1cccc(O)c1 (stereo in doubt; 8)			3.6		163				
Cc1ccccc1CCN1CC[C@@](C)(c2cccc(O)c2)[C@@H](C)C1	0.5	0.33		0.19		90	100	7.5	
C[C@H]1CN(CCc2cccc(F)c2)CC[C@@]1(C)c1cccc(O)c1	1.4	0.84		0.14		3.2			
C[C@H]1CN(CCCc2ccsc2)CC[C@@]1(C)c1cccc(O)c1					10	0.26			
C[C@H]1CN(CCCCc2cccs2)CC[C@@]1(C)c1cccc(O)c1	3.3	0.43		0.16		23	69		
C[C@H]1CN(CCC(=O)c2cccs2)CC[C@@]1(C)c1cccc(O)c1			1.5		15				
COc1ccccc1CCCN1CC[C@@](C)(c2cccc(O)c2)[C@@H](C)C1	2.2	> 0.64	0.95	0.18					
C[C@H]1CN(CCc2ccc(Cl)c(Cl)c2)CC[C@@]1(C)c1cccc(O)c1						50	90		inactive
C[C@H]1CN(CCCc2cccs2)CC[C@@]1(C)c1cccc(O)c1 (stereo in doubt; 42) [listing 1 of 2 here]		0.25		0.03					
C[C@H]1CN(CCCOc2ccccc2)CC[C@@]1(C)c1cccc(O)c1	8.4	> 1.25	1	> 1.25	61				
C[C@H]1CN(CCCc2cccs2)CC[C@@]1(C)c1cccc(O)c1 (stereo in doubt; 42) [listing 2 of 2 here]			0.2		3.3				
C[C@H]1CN(CC2CC2)CC[C@@]1(C)c1cccc(O)c1		6.1	21	1.3					
C[C@@H]1CN(CCC(=O)c2ccccc2)CC[C@]1(C)c1cccc(O)c1			12		318				
C[C@H]1CN(Cc2ccoc2)CC[C@@]1(C)c1cccc(O)c1	3.8	0.71		0.4		82	100		
C[C@H]1CN(CCc2cccs2)CC[C@@]1(C)c1cccc(O)c1	3.8	0.25	5.3	0.25					
C[C@H]1CN(CCc2ccccc2Cl)CC[C@@]1(C)c1cccc(O)c1	3.4	0.51	3.5	0.31					
C[C@H]1CN(CCC(=O)c2ccccc2)CC[C@@]1(C)c1cccc(O)c1 (stereo in doubt; 6) [listing 2 of 2 here]			5.4		208				
Cc1ccc(CCN2CC[C@@](C)(c3cccc(O)c3)[C@@H](C)C2)cc1	11	> 1.25		> 1.25		52	95		
Cc1cccc(CCCN2CC[C@@](C)(c3cccc(O)c3)[C@@H](C)C2)c1	10	> 0.32	2.8	> 1.25					
C[C@H]1CN(CC(O)Cc2ccccc2)CC[C@@]1(C)c1cccc(O)c1 (stereo partly drawn)	3.7	0.85		0.27		88	100		
C[C@H]1CN(CC(O)c2ccccc2)CC[C@@]1(C)c1cccc(O)c1 (stereo partly drawn)	6.9	11.8		2.4		48	97		
